Compound activity: PubChem, several laboratories
TMEM16A act = TMEM16A chloride channel activators or potentiators, primary screen, cell-based, HTS; Anoctamin-1 (Mus musculus), Q8BHY3; HEK293 TMEM16A/YFP-H148Q/I152L, iodide quench fluorescence; hits give low values; B-score at 10 µM; 0.3% of 340,000 active; AID 623877, 2012;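 active means fluorescence-ratio B-score plate-corrected deviation score at least 3 library SD below zero, with starting fluorescence score within 5 deviations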;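 further: channel opened by trigger with iodide after compound preincubation; score built on the fluorescence ratio of max minus min over baseline; more negative score means more quench and so TMEM16A activation or potentiation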
Target sequence (Q8BHY3 whole entry, looked up): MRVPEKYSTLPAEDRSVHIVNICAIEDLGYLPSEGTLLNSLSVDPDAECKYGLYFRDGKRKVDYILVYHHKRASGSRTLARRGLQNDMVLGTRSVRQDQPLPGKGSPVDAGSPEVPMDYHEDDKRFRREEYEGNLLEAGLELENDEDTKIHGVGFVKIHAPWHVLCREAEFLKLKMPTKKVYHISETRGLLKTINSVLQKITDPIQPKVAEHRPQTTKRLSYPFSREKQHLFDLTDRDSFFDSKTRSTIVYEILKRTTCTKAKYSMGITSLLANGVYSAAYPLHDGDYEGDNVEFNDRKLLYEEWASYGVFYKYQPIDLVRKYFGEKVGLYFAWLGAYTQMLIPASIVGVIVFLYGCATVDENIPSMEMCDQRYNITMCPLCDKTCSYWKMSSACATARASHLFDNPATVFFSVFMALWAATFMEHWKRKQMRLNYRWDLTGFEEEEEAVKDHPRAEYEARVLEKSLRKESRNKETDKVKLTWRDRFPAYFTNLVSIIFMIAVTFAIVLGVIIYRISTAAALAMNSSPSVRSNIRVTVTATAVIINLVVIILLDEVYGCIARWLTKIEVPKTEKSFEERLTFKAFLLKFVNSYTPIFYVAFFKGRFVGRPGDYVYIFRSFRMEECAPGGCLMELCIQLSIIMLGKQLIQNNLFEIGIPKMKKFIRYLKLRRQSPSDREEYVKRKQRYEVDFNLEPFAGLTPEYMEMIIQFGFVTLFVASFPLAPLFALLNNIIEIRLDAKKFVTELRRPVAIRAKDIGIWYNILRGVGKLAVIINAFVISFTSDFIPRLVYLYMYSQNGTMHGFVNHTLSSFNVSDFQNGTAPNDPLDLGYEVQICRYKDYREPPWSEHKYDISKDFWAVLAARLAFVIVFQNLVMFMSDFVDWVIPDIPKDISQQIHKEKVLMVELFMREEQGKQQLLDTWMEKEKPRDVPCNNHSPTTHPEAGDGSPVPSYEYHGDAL
CSC inhib = cancer stem cell viability inhibitors, primary screen, luminescence; cancer stem cell-like cells viability; inhibition, % at 7.5 µM; 1.1% of 300,000 active; AID 2717, 2010; in the data active means inhibition above about 75%; tested in HMLE shEcad cells
MC4R barr agon = MC4R agonists recruiting beta-arrestin, primary screen, cell-based, luminescence, agonist arm of biased-ligand search; Melanocortin receptor 4 (Homo sapiens), P32245; activation, % at 8.9 µM; U2OS MC4R beta-arrestin complementation; percent of melanotan II response, DMSO zero; 0.98% of 360,000 active;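 active means activation above a per-plate cutoff, the mean activation of sample wells on that plate plus 3 SD, cut at about 8% in these data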
Beta apoptosis = inhibitors of cytokine-induced beta cell apoptosis, primary screen, luminescence; 0.8% of 300,000 active; INS-1E cytokine-induced death, ATP luminescence, 48 h; percent of positive-control rescue, neutral wells zero; protection from apoptosis, % (no concentration beside the values);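 active means Every replicate reaches about 75%, or at least half do and their mean reaches it too, limit read from the data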;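 further: higher means more ATP so stronger rescue from cytokine killing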
TMEM16A inh = TMEM16A chloride channel inhibitors, primary screen, cell-based, HTS; HEK293 TMEM16A/YFP iodide influx fluorescence, ionomycin; normalized B-score (activity score, 25-100; higher = stronger inhibition) at 10 µM; 1.2% of 310,000 active;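 active means ratio plate-corrected score three or more library SD toward inhibition, starting fluorescence score within five deviations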;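 further: score derived from kinetic fluorescence span divided by baseline fluorescence per well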
MC4R antag cAMP = MC4R antagonists of cAMP signaling, primary screen, cell-based, TR-FRET, antagonist arm of biased-ligand search. 0.48% of 360,000 active. AID 540295, 2011. Melanocortin receptor 4 (Homo sapiens), P32245. MC4R-expressing cells, MTII-stimulated cAMP, LANCE TR-FRET. inhibition, % at 6.5 µM;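 active means inhibition above its plate's cutoff, the mean of tested wells on that plate plus 3 SD, cut at about 29% in these data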
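System – human MC4R-expressing U2OS cells · Also added – Melanotan II · Dosing – one concentration, 6.5 µM nominal · Timing – 30-min compound, 1-h challenge, 1-h detection, room temperature · Measured by – Eu-cAMP/anti-cAMP TR-FRET, emission 671 nm · Replicates – singlicate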
TMEM16A reconf = TMEM16A chloride channel inhibitors, confirmation, cell-based, re-confirmation. inhibition, % at 10 µM. HEK293 TMEM16A/YFP-H148Q, iodide quench fluorescence; ionomycin added to raise cell calcium. shares compounds with TMEM16A inh. AID 652189, 2013. 39% of 2,300 active;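 active means mean duplicate percent inhibition, scaled so buffer wells are 0 and the reference blocker 100, over three buffer SD above buffer mean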
TMEM16A Ca cntr = calcium mobilization in TMEM16A/YFP HEK293 cells, confirmation, counter-screen for TMEM16A inhibitor project; shares compounds with TMEM16A inh; Fluo4 calcium mobilization; calcium response (% of ionomycin), % at 10 µM; 2% of 2,300 active; AID 652231, 2013;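 active means duplicate-averaged calcium signal over 20% of the ionomycin maximum, relative to buffer baseline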;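 further: each well's signal is peak minus trough fluorescence divided by its pre-addition baseline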
Parental YFP cnt = iodide YFP quench changes in parental YFP-HEK293, counter-screen for TMEM16A inhibitor project, cell-based | ionomycin | YFP ratio F(max-min)/F0 at 10 µM | 2,300 tested, under 10 active | AID 652233, 2013 | shares compounds with TMEM16A inh;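 active means yellow fluorescent protein signal ratio exceeding the buffer control mean by over 5 SD of those controls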;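 further: ratio is mean of duplicate wells from kinetic YFP trace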
ClC-1 rat inh = ClC-1 chloride channel inhibition, selectivity assay for TMEM16A inhibitor project, cell-based, voltage-dependent ClC-1. AID 652236, 2013. shares compounds with TMEM16A inh. CHO ClC-1-YFP, iodide influx fluorescence quench; iodide control reads 0, buffer control 100. 2,300 tested, under 10 active. ratio percent, % at 10 µM;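 active means duplicate-mean ratio percent above the mean of iodide-only control wells, which defines zero, plus 5 of their SD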;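 further: higher percent means stronger block of ClC-1 iodide influx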
A number is an active result; i = inactive; nt = no result given. In the library only some 3.8% were active in any assay of this set; here they are far more common.

SMILES	TMEM16A act	CSC inhib	MC4R barr agon	Beta apoptosis	TMEM16A inh	MC4R antag cAMP	TMEM16A reconf	TMEM16A Ca cntr	Parental YFP cnt	ClC-1 rat inh
O=C(OCC(=O)N1CCC(Cc2ccccc2)CC1)c1cc(Br)ccc1O	i	i	i	i	nt	i	nt	nt	nt	nt
CN1C(=O)/C(=C/c2ccc(OC(=O)c3ccco3)cc2)SC1=S	i	i	i	i	i	i	i	i	i	i
COc1ccccc1OCCn1cc(/C=C(\C#N)C(=O)NCc2ccco2)c2ccccc21	i	i	i	i	i	i	nt	nt	nt	nt
COC(=O)c1ccc(-c2cc3onc(-c4ccccc4)c3c(=O)n2C)cc1	i	i	i	i	25	i	i	i	i	i
Cc1ccc(OCCn2c(=S)[nH]c3ccccc32)c(C(C)C)c1	i	100.5	i	i	25	i	i	i	i	i
Cc1cc(OCC(=O)Nc2ccncc2)ccc1Cl	i	i	i	i	25	i	27.0%	i	i	i
COc1cccc2c1OC[C@@H](CO)[C@H]2N(C)C(=O)Nc1ccc(Cl)cc1Cl	i	i	i	i	i	i	i	i	i	i
CC[C@@H]1CC=C[C@H]2[C@H]1C(=O)N(Cc1ccccc1)[C@H]2c1ccoc1	i	86	i	i	100	i	44%	i	i	i
CCOC(=O)c1nnn(-c2nonc2-n2cccc2)c1CCl	i	i	i	i	i	i	nt	nt	nt	nt
CC(Sc1ncnc2sc(-c3ccccc3)cc12)C(=O)N1CCNC1=O (centres undefined)	i	nt	i	i	nt	i	nt	nt	nt	nt
Cc1csc(NC(=O)CCCSc2nc3ccccc3s2)n1	i	i	i	i	100	i	i	31.5%	i	i
Cc1sc2ncnc(N3CCN(S(=O)(=O)c4ccc(Br)cc4)CC3)c2c1C	i	i	i	i	25	i	30.0%	i	i	i
c1csc(-c2nc(NCC3CCCO3)c3ccccc3n2)c1 (centres undefined)	i	nt	i	i	i	i	nt	nt	nt	nt
COc1ccc(F)cc1-c1cc(C(=O)NC2CCCCC2)[nH]n1	nt	nt	i	nt	nt	i	nt	nt	nt	nt
COc1ccc(-c2ccc(-c3nnc(Cc4ccc(OC)c(OC)c4)o3)cc2)cc1	i	i	i	i	25	i	i	i	i	i
N#C/C(=N\Nc1ccccc1Cl)C(=O)c1ccccc1	i	i	i	nt	100	i	i	i	i	i
COc1ccc(C(=O)Nc2sc3c(c2C(=O)NCc2ccco2)CCCC3)cc1OC	i	i	i	i	25	i	i	i	i	i
CC1CCN(C(=O)c2[nH]cnc2C(=O)N[C@@H](CCCCNC(=O)OC(C)(C)C)C(=O)OC(C)(C)C)CC1	i	i	i	i	100	i	i	i	i	i
Cc1cc(/C=N/n2cnnc2)c(C)n1-c1ccc(OCc2ccc(F)cc2)cc1	i	nt	i	nt	100	i	i	i	i	i
Cc1ccc2[nH]c3c(=O)n(CC(=O)N4CCN(C)CC4)ncc3c2c1	i	i	i	i	i	i	nt	nt	nt	nt
NC(=O)CC1C(=O)N(c2ccccc2)C(=S)N1NC(=O)c1ccccc1 (centres undefined)	nt	i	i	i	i	i	nt	nt	nt	nt
O=C(CSc1nc2ccccc2c(=O)n1Cc1ccco1)c1ccccc1	i	i	i	i	i	i	nt	nt	nt	nt
O=C(CN(c1cccc([N+](=O)[O-])c1)S(=O)(=O)c1ccccc1)NCc1cccnc1	i	i	i	i	i	i	nt	nt	nt	nt
CC(=O)Nc1ccc(S(=O)(=O)NNC(=O)COc2ccc(Cl)cc2Cl)cc1	i	i	i	i	i	i	nt	nt	nt	nt
COc1ccc(OCC(=O)NC(=S)NNC(=O)COc2ccc(Br)cc2Cl)cc1	i	i	i	i	i	i	nt	nt	nt	nt
SMILES	TMEM16A act	CSC inhib	MC4R barr agon	Beta apoptosis	TMEM16A inh	MC4R antag cAMP	TMEM16A reconf	TMEM16A Ca cntr	Parental YFP cnt	ClC-1 rat inh
CC(C)CC(NS(=O)(=O)OCC(Cl)(Cl)Cl)c1ccccc1 (centres undefined)	i	i	i	i	100	i	56.0%	i	i	i
COc1ccc2oc(C(=O)N(C)CCOc3ccccc3)c(C)c2c1	i	i	i	i	i	i	nt	nt	nt	nt
CN(CC(=O)Nc1ccccc1C(=O)NC1CC1)Cc1ccco1	i	i	i	i	nt	i	nt	nt	nt	nt
CCc1nc2ccc(C(=O)N3CCCCC3)cn2c1N(C)CCCc1ccccc1	nt	nt	i	nt	nt	i	nt	nt	nt	nt
CS(=O)(=O)c1ccc(Sc2nc3ccccc3[nH]2)c([N+](=O)[O-])c1	i	i	i	i	i	i	i	i	i	i
CCOC(=O)C1CCN(c2c(NCCN3CCCCC3C)c(=O)c2=O)CC1 (centres undefined)	i	i	i	i	100	i	i	i	i	i
CC(=O)c1cccc(-c2ccnc3c2CC(C(=O)NCc2ccncc2)O3)c1 (centres undefined)	nt	nt	i	nt	nt	i	nt	nt	nt	nt
CCOC(=O)Cc1csc(NC(=O)c2csc(C)c2)n1	i	i	i	i	100	i	42%	i	i	i
COc1ccc(CC(=O)N[C@@H]2c3cc(OC)c(OC)cc3C[C@H]2O)cc1	nt	nt	i	nt	nt	i	nt	nt	nt	nt
CCOc1ccc(CONS(=O)(=O)c2ccc(NC(C)=O)cc2)cc1Cl	i	i	i	i	25	i	23%	i	i	i
Cc1cccc2c(SCC(N)=O)nc(-c3ccccc3)nc12	i	i	i	nt	100	i	i	i	i	i
CCOC(=O)c1c(NC(=O)CSc2nnc(N)s2)sc(C)c1-c1ccc(C)cc1	i	i	i	i	25	i	i	i	i	i
Cn1c(SCC(=O)Nc2ccc3c(c2)n(C)c(=O)n3C)nnc1-c1ccncc1	i	nt	i	i	i	i	i	i	i	i
Cc1cc(Cl)c(S(=O)(=O)N2CCCC2)cc1OCC(=O)NC1CCCCC1	i	i	i	i	100	i	22%	i	i	i
CCOC(=O)c1c(SCCN2CCCCC2)n(-c2ccccc2)c(=S)n(-c2ccccc2)c1=O	i	nt	i	nt	nt	i	nt	nt	nt	nt
